Measurements published in ChEMBL document CHEMBL1137278, “Aza-stilbenes as potent and selective c-RAF inhibitors” (Bioorg Med Chem Lett, 2006).
Activity calls are given as the source filed them. No cut-off for these calls is given here.

What was measured:
[1] = Inhibition of c-RAF1/MEK1/ERK2 signalling pathway by SPA
Outline: (§1)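 Incubated 120 min at room temperature, stopped with EDTA/streptavidin SPA beads, counted by scintillation. 11-point 3-fold dilutions (0.0001–10 µM), normalized to DMSO and EDTA controls; IC50 fitted.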

[2] = biological target: Tyrosine-protein kinase Fyn (Mus musculus) (UniProt P39688); experiment: Inhibition of mouse FYN at 10 uM
[3] = biological target: Tyrosine-protein kinase Lyn (Homo sapiens) (UniProt P07948); experiment: Inhibition of LYN at 10 uM
[4] = biological target: Mitogen-activated protein kinase 10 (Homo sapiens) (UniProt P53779); experiment: Inhibition of JNK3
[5] = biological target: MAP kinase p38 (Homo sapiens) (UniProt O15264+Q15759+Q16539+P53778); experiment: Inhibition of p38; format: protein assay
[6] = biological target: Proto-oncogene tyrosine-protein kinase Src (Homo sapiens) (UniProt P12931); experiment: Inhibition of SRC kinase at 10 uM
[7] = biological target: Proto-oncogene tyrosine-protein kinase LCK (Mus musculus) (UniProt P06240); experiment: Inhibition of mouse LCK at 10 uM
[8] = biological target: RAF proto-oncogene serine/threonine-protein kinase (Homo sapiens, UniProt P04049); experiment: Inhibition of c-RAF; outline: as §1
[9] = biological target: Tyrosine-protein kinase Fyn (Mus musculus, UniProt P39688); experiment: Inhibition of mouse FYN
Chain of Tyrosine-protein kinase Fyn (P39688 whole entry): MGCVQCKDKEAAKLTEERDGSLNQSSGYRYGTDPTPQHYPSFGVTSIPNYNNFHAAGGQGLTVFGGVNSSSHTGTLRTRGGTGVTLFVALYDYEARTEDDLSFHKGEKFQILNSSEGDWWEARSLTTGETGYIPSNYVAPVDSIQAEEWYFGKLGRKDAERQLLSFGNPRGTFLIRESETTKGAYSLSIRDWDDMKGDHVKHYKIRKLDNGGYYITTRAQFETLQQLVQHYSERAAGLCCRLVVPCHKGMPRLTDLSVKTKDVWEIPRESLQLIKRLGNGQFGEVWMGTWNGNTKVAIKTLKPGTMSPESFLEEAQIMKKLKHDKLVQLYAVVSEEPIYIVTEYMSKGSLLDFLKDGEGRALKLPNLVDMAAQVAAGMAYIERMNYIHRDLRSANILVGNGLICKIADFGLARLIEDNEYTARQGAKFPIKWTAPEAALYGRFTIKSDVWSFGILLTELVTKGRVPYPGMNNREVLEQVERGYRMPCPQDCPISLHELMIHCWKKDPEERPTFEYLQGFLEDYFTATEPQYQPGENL

Chain of Mitogen-activated protein kinase 10 (Homo sapiens) (P53779 whole entry): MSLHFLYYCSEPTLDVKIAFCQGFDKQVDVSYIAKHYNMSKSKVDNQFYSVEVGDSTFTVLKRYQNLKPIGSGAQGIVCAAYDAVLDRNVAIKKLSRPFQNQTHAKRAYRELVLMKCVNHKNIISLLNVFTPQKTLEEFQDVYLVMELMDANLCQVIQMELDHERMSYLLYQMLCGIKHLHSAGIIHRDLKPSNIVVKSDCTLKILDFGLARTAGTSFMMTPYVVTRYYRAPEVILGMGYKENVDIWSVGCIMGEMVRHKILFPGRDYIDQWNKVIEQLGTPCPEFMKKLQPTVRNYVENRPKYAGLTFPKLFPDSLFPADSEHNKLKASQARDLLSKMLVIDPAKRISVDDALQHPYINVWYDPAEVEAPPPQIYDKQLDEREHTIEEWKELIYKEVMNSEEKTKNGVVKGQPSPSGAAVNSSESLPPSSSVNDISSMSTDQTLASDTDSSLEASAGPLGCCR
Chain of RAF proto-oncogene serine/threonine-protein kinase (P04049 whole entry): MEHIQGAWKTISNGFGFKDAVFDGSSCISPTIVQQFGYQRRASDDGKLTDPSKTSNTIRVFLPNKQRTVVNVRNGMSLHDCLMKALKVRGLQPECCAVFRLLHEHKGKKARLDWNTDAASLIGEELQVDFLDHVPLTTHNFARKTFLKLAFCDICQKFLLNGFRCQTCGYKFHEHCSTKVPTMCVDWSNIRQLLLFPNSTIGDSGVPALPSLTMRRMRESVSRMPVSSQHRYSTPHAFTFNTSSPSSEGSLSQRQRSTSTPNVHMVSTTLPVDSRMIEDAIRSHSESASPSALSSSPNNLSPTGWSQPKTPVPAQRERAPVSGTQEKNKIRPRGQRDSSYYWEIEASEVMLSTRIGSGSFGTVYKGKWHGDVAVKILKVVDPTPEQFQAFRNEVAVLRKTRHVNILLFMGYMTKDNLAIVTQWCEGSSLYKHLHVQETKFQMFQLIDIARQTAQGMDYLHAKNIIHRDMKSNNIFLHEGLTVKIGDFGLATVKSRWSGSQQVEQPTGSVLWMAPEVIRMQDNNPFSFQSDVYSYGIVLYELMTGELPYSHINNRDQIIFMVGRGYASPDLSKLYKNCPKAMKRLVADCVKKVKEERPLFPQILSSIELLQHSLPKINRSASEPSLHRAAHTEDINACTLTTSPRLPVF
Chain of Proto-oncogene tyrosine-protein kinase Src (Homo sapiens) (P12931 2-536 limits assumed): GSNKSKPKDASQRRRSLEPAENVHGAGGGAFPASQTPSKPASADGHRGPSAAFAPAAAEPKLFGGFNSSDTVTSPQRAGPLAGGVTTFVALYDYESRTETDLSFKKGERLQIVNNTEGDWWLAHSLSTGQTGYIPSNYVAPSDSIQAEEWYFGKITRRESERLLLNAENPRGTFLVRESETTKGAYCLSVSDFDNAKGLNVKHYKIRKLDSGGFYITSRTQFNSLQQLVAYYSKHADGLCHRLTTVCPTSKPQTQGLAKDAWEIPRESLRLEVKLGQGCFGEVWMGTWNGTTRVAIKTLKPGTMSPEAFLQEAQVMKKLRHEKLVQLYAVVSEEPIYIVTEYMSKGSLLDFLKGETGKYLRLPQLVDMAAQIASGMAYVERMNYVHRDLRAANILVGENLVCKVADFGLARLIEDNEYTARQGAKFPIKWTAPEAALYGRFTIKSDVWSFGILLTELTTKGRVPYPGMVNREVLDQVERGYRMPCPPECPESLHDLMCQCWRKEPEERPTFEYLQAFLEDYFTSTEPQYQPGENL
Chain of Tyrosine-protein kinase Fyn (Mus musculus) (P39688 whole entry): as the sequence (P39688 whole entry) above
Chain of Proto-oncogene tyrosine-protein kinase LCK (Mus musculus) (P06240 2-509 limits assumed): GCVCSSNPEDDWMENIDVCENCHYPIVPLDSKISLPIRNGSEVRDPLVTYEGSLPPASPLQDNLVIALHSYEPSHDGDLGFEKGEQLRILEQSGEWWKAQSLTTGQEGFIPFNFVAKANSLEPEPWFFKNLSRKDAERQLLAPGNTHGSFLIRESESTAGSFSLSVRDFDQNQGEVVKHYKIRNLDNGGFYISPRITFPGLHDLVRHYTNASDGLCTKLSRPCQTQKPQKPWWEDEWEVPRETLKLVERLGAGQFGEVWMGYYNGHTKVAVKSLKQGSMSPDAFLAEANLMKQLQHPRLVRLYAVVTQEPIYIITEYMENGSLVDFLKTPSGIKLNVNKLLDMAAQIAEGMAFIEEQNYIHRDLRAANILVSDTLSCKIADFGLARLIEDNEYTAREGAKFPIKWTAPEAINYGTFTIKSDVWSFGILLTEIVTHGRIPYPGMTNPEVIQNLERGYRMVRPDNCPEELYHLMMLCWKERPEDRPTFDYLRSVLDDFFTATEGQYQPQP
Chain of Tyrosine-protein kinase Lyn (Homo sapiens) (P07948 2-512 limits assumed): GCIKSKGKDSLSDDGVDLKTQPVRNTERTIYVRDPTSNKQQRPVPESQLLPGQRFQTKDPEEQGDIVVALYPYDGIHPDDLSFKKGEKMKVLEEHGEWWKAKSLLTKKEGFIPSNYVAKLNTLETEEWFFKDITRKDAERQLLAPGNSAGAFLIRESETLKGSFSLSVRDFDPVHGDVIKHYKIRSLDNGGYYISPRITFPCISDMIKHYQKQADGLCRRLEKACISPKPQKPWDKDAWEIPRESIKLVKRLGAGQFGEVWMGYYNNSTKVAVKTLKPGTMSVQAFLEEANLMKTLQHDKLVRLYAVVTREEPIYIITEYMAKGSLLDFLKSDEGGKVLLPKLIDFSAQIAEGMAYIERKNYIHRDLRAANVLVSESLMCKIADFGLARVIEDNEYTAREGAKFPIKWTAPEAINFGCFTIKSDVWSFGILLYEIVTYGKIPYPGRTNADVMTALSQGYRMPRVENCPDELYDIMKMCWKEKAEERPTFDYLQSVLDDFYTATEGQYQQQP

Row | SMILES | Log IC50 [1] | also measured
1 | CNC(=O)Oc1cc(C)c(/C=C/c2cncc(C(=O)NC)c2)c(C)c1 [GW432441X] | -8 | –
2 | Cc1cc(-c2ccccn2)cc(C)c1/C=C/c1cncc(-c2nn[nH]n2)c1 | -7 | Activity [2]: Active; Activity [3]: Active; Activity [4]: inactive; Activity [5]: inactive; Activity [6]: Active; Activity [7]: Active
3 | Cc1cc(O)cc(C)c1/C=C/c1cncc(C(N)=O)c1 [GW435821X] | -6.8 | –
4 | Cc1cccc(C)c1/C=C/c1cncc(C#N)c1 | -6 | –
5 | Cc1cc(-c2ccco2)cc(C)c1/C=C/c1cncc(-c2nn[nH]n2)c1 | -6.2 | –
6 | CNC(=O)Oc1cc(C)c(/C=C/c2cncc(C(N)=O)c2)c(C)c1 | -8.1 | Activity [4]: inactive; Activity [5]: inactive
7 | Cc1cc(O)cc(C)c1/C=C/c1cncc(C(=O)OC(C)(C)C)c1 [GW439255X] | -5.4 | –
8 | COC(=O)c1cncc(/C=C/c2c(C)cc(O)cc2C)c1 [GW406731X] | -6.2 | –
9 | CNC(=O)c1cncc(/C=C/c2c(C)cc(O)cc2C)c1 | -6.6 | –
10 | CNC(=O)c1cncc(/C=C/c2c(C)cccc2C)c1 [GW445012X] | -6.6 | –
11 | CNC(=O)Oc1cc(C)c(/C=C/c2cncc(C(=O)N(C)C)c2)c(C)c1 | -5.1 | –
12 | CNC(=O)Oc1cc(C)c(/C=C/c2cncc(C(=O)OC)c2)c(C)c1 | -7.5 | –
13 | CNC(=O)c1cncc(/C=C/c2ccccc2Cl)c1 [GW445017X] | -5.7 | –
14 | CNC(=O)c1cncc(/C=C/c2c(C)cccc2Cl)c1 | -7.1 | –
15 | CNC(=O)Oc1cc(C)c(/C=C/c2cncc(C(=O)OC(C)(C)C)c2)c(C)c1 | -7 | –
16 | Cc1cccc(C)c1/C=C/c1cncc(-c2nn[nH]n2)c1 | -7.9 | Activity [4]: inactive; Activity [5]: inactive
17 | CCc1cccc(CC)c1/C=C/c1cncc(C(=O)NC)c1 [GW450241X] | -4.6 | –
18 | CNC(=O)c1cncc(/C=C/c2c(Cl)cccc2Cl)c1 [GW445014X] | -6.6 | –
19 | Cc1cc(O)cc(C)c1/C=C/c1cncc(C(=O)O)c1 | -6.4 | Activity [4]: inactive; Activity [5]: inactive; IC50 [8]: 400 nM
20 | Cc1cc(O)cc(C)c1/C=C/c1cncc(-c2nn[nH]n2)c1 | -8.4 | IC50 [9]: 40 nM; Activity [4]: inactive; Activity [5]: inactive; IC50 [8]: 4 nM
21 | Cc1cc(O)cc(C)c1/C=C/c1cncc(C#N)c1 | -6.1 | –
22 | Cc1cc(O)cc(C)c1/C=C/c1cncc(C(=O)N(C)C)c1 [GW427984X] | -5.1 | –
23 | CNC(=O)Oc1cc(C)c(/C=C/c2cncc(C#N)c2)c(C)c1 | -7.4 | –
24 | Cc1cc(-c2cccs2)cc(C)c1/C=C/c1cncc(-c2nn[nH]n2)c1 | -6.5 | –
25 | Cc1cc(-c2ccsc2)cc(C)c1/C=C/c1cncc(-c2nn[nH]n2)c1 | -6 | –
26 | CNC(=O)Oc1cc(C)c(/C=C/c2cncc(C(=O)O)c2)c(C)c1 | -8.2 | Activity [4]: inactive; Activity [5]: inactive
27 | CNC(=O)c1cncc(/C=C/c2ccccc2C)c1 [GW445015X] | -5.5 | –
28 | Cc1cc(-c2cccnc2)cc(C)c1/C=C/c1cncc(-c2nn[nH]n2)c1 | -6.2 | –
